The source made the active and inactive calls. No cut-off for these calls is given here.
Columns and labels:
Type in all cases: functional, cell-based
[1] = Antiplatelet activity in human platelet assessed as inhibition of collagen-induced platelet aggregation incubated for 5 mins prior to collagen challenge measured over 5 mins by turbidimetric method
Method in brief: (§1)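 Washed human platelets from buffy coat, resuspended in Tyrode-HEPES pH 7.4 with 2 mM CaCl2. Compound in DMSO preincubated with platelets, then collagen (2-4 μg/mL), CRP, thrombin, U-46619 or ionomycin added. Light transmission followed over 5 min in a dual-channel aggregometer (Born turbidimetry); aggregation taken as maximal transmission change. Non-collagen agonists tested at 20 μM compound; at least four experiments in duplicate.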

[2] = test system: Platelet; assay: Antiplatelet activity in human platelet assessed as inhibition of CRP-XL-induced activated Gp2b/3a expression incubated for 5 mins prior to CRP-XL challenge measured after 15 mins by flow cytometry
Method in brief: (§2)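 Washed platelets from donor buffy coat in modified Tyrode-HEPES (pH 7.4, 2 mM Ca2+), pre-incubated 5 min with DMSO or compound. Flow cytometry: CRP-XL stimulation with FITC-PAC-1 for 15 min at room temperature, 10,000 events, PAC-1 mean fluorescence and % positive platelets. Phosphotyrosine: CRP-XL 5 μg/mL, SDS/EDTA (2%/1 mM final) lysates, immunodot blot with 4G10, HRP secondary, chemiluminescence.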

[3] = test system: Platelet; assay: Antiplatelet activity in human platelet assessed as inhibition of CRP-XL-induced platelet aggregation at 20 uM incubated for 5 mins prior to CRP-XL challenge measured over 5 mins by […]; method in brief: as §1
[4] = test system: Platelet; assay: Antiplatelet activity in human platelet assessed as inhibition of ionomycin-induced platelet aggregation at 20 uM incubated for 5 mins prior to U-46619 challenge measured over 5 mins by […]; settings: in the assay text read “ionomycin challenge” for “U-46619 challenge”; method in brief: as §1
[5] = test system: Platelet; assay: Antiplatelet activity in human platelet assessed as inhibition of thrombin-induced platelet aggregation at 20 uM incubated for 5 mins prior to thrombin challenge measured over 5 mins by […]; method in brief: as §1
[6] = test system: Platelet; assay: Antiplatelet activity in human platelet assessed as inhibition of U-46619-induced platelet aggregation at 20 uM incubated for 5 mins prior to U-46619 challenge measured over 5 mins by […]; method in brief: as §1
[7] = test system: Platelet; assay: Antiplatelet activity in human platelet assessed as inhibition of CRP-XL-induced phosphotyrosine level incubated for 5 mins prior to CRP-XL challenge measured after 5 mins by immunodot blot analysis; method in brief: as §2

SMILES | IC50 [1] [µM] | also measured
O=C1CC2OCCC2=NN1 (configuration not stated) | 70.6 | 
CC(C)(C)[Si](OCc1ccnn(Cc2ccccc2)c1=O)(c1ccccc1)c1ccccc1 | 1.31 | 
O=c1cc2c(n[nH]1)CCCO2 | > 100 | 
O=c1c(CBr)ccnn1Cc1ccccc1 | > 100 | 
O=C1CC2OCCCC2=NN1 (configuration not stated) | > 100 | 
O=c1c(CO)ccnn1Cc1ccccc1 | > 100 | 

Continued, in another order:

IC50 [1] [µM] | SMILES | also measured
> 100 | O=c1cc(CBr)cnn1Cc1ccccc1 | 
0.55 | CC(C)(C)[Si](OCc1cnn(Cc2ccccc2)c(=O)c1)(c1ccccc1)c1ccccc1 | inhibition [2]: Active; inhibition [3]: Active; inhibition [4]: inactive; inhibition [5]: inactive; inhibition [6]: inactive; inhibition [7]: Dose-dependent effect
> 100 | O=c1cc(CO)cnn1Cc1ccccc1 | 
3.75 | O=c1cc(COCc2ccccc2)cnn1Cc1ccccc1 | 
17.5 | O=c1c(COCc2ccccc2)ccnn1Cc1ccccc1 | 

Source: ChEMBL document CHEMBL3414501, “New platelet aggregation inhibitors based on pyridazinone moiety” (Eur J Med Chem, 2015)
